The source of these data is ChEMBL document CHEMBL1132229, “3,7-Disubstituted-1,2,3,4-tetrahydroisoquinolines display remarkable potency and selectivity as inhibitors of phenylethanolamine N-methyltransferase versus the alpha2-adrenoceptor” (J Med Chem, 1999).

Molecules are shown by their SMILES. Where only a bound is given, the exact number is not on record here.

For assay [1], the target named is T1, Phenylethanolamine N-methyltransferase (Bos taurus, UniProt P10938).
T1 sequence (P10938 whole entry): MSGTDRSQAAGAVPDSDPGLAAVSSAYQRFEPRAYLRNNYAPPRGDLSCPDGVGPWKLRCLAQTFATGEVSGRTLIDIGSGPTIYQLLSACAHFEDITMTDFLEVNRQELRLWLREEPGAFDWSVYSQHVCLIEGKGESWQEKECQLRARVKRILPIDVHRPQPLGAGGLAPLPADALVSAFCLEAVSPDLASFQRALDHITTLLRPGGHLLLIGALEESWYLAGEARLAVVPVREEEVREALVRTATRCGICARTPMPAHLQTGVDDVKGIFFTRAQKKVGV
The assay can be described thus: Inhibition of bovine adrenal Phenylethanolamine N-Methyltransferase.

Assay [2] has as its target T2, Adrenergic receptor alpha-2 (Rattus norvegicus, UniProt P22086+P19328+P22909).
T2 sequence (P22086 whole entry): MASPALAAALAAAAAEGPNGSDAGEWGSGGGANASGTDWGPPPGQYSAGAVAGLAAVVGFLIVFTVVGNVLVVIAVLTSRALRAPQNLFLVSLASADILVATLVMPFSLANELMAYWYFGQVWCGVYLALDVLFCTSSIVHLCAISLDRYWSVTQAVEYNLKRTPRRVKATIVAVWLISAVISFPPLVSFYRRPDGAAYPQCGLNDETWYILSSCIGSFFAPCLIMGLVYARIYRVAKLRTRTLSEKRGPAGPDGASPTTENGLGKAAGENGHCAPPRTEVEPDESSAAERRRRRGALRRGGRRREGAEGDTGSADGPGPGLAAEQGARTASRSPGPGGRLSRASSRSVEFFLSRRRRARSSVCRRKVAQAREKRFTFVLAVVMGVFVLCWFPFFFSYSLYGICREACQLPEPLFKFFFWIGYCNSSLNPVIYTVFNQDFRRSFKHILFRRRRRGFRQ
T2 sequence (P19328 whole entry): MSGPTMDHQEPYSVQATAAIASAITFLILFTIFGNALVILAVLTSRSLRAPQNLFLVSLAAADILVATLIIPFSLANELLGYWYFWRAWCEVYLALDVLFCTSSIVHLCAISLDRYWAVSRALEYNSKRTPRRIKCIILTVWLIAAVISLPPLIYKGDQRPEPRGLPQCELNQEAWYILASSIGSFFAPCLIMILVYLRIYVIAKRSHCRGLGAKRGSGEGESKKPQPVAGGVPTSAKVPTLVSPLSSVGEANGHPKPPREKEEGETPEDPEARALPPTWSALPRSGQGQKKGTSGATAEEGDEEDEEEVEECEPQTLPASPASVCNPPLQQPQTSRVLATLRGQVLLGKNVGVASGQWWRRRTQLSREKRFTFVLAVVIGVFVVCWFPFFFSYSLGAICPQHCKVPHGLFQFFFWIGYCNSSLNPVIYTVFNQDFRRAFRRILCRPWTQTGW
T2 sequence (P22909 whole entry): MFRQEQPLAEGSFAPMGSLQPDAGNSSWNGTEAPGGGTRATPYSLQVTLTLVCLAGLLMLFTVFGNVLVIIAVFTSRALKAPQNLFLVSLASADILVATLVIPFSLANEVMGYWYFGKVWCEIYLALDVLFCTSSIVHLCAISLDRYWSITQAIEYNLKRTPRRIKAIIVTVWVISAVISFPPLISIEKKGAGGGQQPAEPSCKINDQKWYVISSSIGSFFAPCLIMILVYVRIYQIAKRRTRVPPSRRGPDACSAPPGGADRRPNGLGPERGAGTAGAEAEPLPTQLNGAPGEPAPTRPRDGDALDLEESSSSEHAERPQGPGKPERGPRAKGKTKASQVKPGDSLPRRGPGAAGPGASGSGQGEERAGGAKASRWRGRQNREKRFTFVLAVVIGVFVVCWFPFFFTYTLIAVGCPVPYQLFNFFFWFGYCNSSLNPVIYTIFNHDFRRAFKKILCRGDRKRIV
The assay can be described thus: Displacement of [3H]clonidine from Alpha-2 adrenergic receptor of rat cortical membranes. Format: cell membranes, Membrane. The gist of the method: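 Male Sprague-Dawley rat cortex homogenized in ice-cold 50 mM Tris/HCl (pH 7.7 at 25 °C), washed by three 50000g spins, resuspended at 200 volumes. [3H]clonidine 4.0 nM final; 25 °C, 30 min; terminated by vacuum filtration on GF/B filters and scintillation counting. Nonspecific binding with 2 μM phentolamine.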

Assay [3] in a line: Relative affinity for PNMT and alpha2 adrenergic receptors.
Assay [4] deals with T2, Adrenergic receptor alpha-2. The assay can be described thus: In vitro binding affinity towards cortical membranes of male Sprague-Dawley rats alpha-2 adrenergic receptor by replacing [3H]clonidine. The method, boiled down: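 Rat cortex (male Sprague-Dawley) homogenised in ice-cold 50 mM Tris/HCl pH 7.7, washed by three 50000g spins. Tissue incubated with 4.0 nM [3H]clonidine (final) and drug at five concentrations over a 16-fold range, 25 °C for 30 min. Bound ligand collected by vacuum filtration on GF/B filters and counted. Nonspecific binding set with 2 μM phentolamine. Quadruplicate. IC50 from log-probit analysis; Ki = IC50/(1+[clonidine]/KD).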

The target in assay [5] is T1, Phenylethanolamine N-methyltransferase. The assay can be described thus: In vitro inhibitory activity against bovine adrenal phenylethanolamine N-methyl transferase.
Assay [6] addresses T3, Phenylethanolamine N-methyltransferase (Bos taurus) (UniProt P10938).
T3 sequence (whole entry): T1 sequence (P10938 whole entry)
The assay can be described thus: Stereo selectivity ratio for PNMT(-)/(+ ) activities.

Assay [7] has as its target Adrenergic receptor alpha-2 (Rattus norvegicus) (UniProt P22086+P19328+P22909). The experiment in a line: Stereo selectivity ratio for alpha-2(-)/(+) activities.
For assay [8], the target named is T1, Phenylethanolamine N-methyltransferase. The assay can be described thus: In vitro inhibitory activity against bovine adrenal Phenylethanolamine N-Methyltransferase (for +- stereoisomer).

Broadly, the Ki is the dissociation constant of the complex between target and ligand, obtained from inhibition or displacement. A low value points to a stronger hold on the target. On to `C[C@H]1Cc2ccc([N+](=O)[O-])cc2CN1`, for which, in assay [1], the affinity, expressed as Ki, was 0.25 µM.

In the case of `NC(=O)C1Cc2ccccc2CN1` (centres undefined), the Ki in assay [2] was found to be 250 µM.

`CS(=O)(=O)c1ccc2c(c1)CNC(CO)C2` (centres undefined) showed a Selectivity in assay [3] of 1000. In addition, the Ki in assay [1] is 0.64 µM.

Consider `CCC1Cc2ccccc2CN1` (centres undefined), for which, in assay [4], the Ki turned out to be 0.66 µM.

Regarding `OC[C@@H]1Cc2ccccc2CN1`, the Selectivity in assay [3] stood at 1.1. This molecule yielded a Ki in assay [1] of 15 µM.

For `O=C(O)C1Cc2ccccc2CN1` (centres undefined), the Ki in assay [5] is greater than 2000 µM.

As for `O=[N+]([O-])c1ccc2c(c1)CN[C@@H](CO)C2`, the Ki in assay [1] was found to be 0.24 µM.

`O=[N+]([O-])c1ccc2c(c1)CNC(CO)C2` (centres undefined) gave a Ki in assay [1] of 0.29 µM.

Take `NS(=O)(=O)c1ccc2c(c1)CNC(CO)C2` (centres undefined): the Selectivity in assay [3] stood at 4100. This molecule displayed a Ki in assay [1] of 0.34 µM.

In the case of `COC(=O)C1Cc2ccccc2CN1` (centres undefined), the Ki in assay [2] was found to be 11 µM.

`O=[N+]([O-])c1ccc2c(c1)CN[C@H](CO)C2`: the Ki in assay [1] came out at 0.9 µM.

As to `C[C@@H]1Cc2ccc([N+](=O)[O-])cc2CN1`, the figures for the Ratio in assay [6] and in assay [7] were 5.2 and 2.8, respectively. Also, in assay [3], the Selectivity came out at 41. In assay [1], this molecule displayed a Ki of 1.3 µM.

Turning to `CC1Cc2ccc([N+](=O)[O-])cc2CN1` (centres undefined), the Ki in assay [2] amounted to 31 µM; in assay [1], 0.49 µM. The molecule also returned a Selectivity in assay [3] of 63.

In assay [3], `COCC1Cc2ccccc2CN1` (centres undefined) had a Selectivity of 0.3. The molecule also gave a Ki in assay [1] of 9.2 µM.

As for `OC[C@H]1Cc2ccccc2CN1`, the results for the Ratio in assay [6] and in assay [7] were 27 and 3.9, respectively. Moreover, the Selectivity in assay [3] is 7.9. The molecule also gave a Ki in assay [1] of 0.56 µM.

As to `OCC1Cc2ccccc2CN1` (centres undefined), the Selectivity in assay [3] is 6. In assay [8], this molecule returned an inhibition constant Ki of 1.1 µM.
